This is an account of results in ChEMBL document CHEMBL2010794, “Discovery of nor-seco himbacine analogs as thrombin receptor antagonists” (Bioorg Med Chem Lett, 2012).

In one data set the test system is Cynomolgus monkey. The data set is described as follows: Ex-vivo inhibition of PAR1 in cynomolgus monkey assessed as inhibition of haTRAP-induced platelet aggregation at 1 mg/kg, po at 24 hrs by aggregometry. In kind it is functional. As to conditions: Macaca fascicularis. The procedure, abridged: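 Cynomolgus monkeys dosed orally in 20% PEG-HPBCD (hydrochloride salt for the 7a-hydroxy series); blood sampled at various times up to 24 h; haTRAP added to whole blood at 1 µM to trigger aggregation, measured by aggregometer; result given as % reduction in haTRAP-induced aggregation at the stated dose and time.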

Data set [1] in a line: AUC (0 to 24 hrs) in cynomolgus monkey plasma at 1 mg/kg, po. The format is ADME, organism-based, Macaca fascicularis. Also on record: time < 24 hr, dose 1 mg/kg, route oral.
Data set [2] is described as follows: Oral bioavailability in cynomolgus monkey at 1 mg/kg. The format is ADME, organism-based, Macaca fascicularis. As to conditions: in vivo. The procedure, abridged:
(§1)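 Full cynomolgus PK study: 1 mg/kg oral in 0.4% methylcellulose and 1 mg/kg intravenous in 20% HPBCD; AUC, oral Cmax, Tmax, half-life, Vd(ss) and clearance derived from plasma concentrations.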

Data set [3] is described as follows: AUC (0 to 24 hrs) in cynomolgus monkey at 1 mg/kg, po and 1 mg/kg, iv. In kind it is ADME, organism-based, Macaca fascicularis. As to conditions: plasma. A digest of the protocol:
as §1

Data set [4] can be described thus: Cmax in cynomolgus monkey at 1 mg/kg, po. As to conditions: in vivo. The arrangement: dose 1 mg/kg, route oral. In kind it is ADME, organism-based, Macaca fascicularis. The procedure, abridged:
as §1

Data set [5] can be described thus: Tmax in cynomolgus monkey at 1 mg/kg, po and 1 mg/kg, iv. In kind it is ADME, organism-based, Macaca fascicularis. As to conditions: in vivo. A digest of the protocol: as §1
Data set [6] can be described thus: Volume of distribution at steady state in cynomolgus monkey at 1 mg/kg, po and 1 mg/kg, iv. In kind it is ADME, organism-based, Macaca fascicularis. Conditions: in vivo, read-out: Vdss. A digest of the protocol: as §1
Data set [7] is described as follows: Clearance in cynomolgus monkey at 1 mg/kg, po and 1 mg/kg, iv. The format is ADME, organism-based, Macaca fascicularis. Conditions: in vivo. A digest of the protocol:
as §1

Data set [8] can be described thus: Half life in cynomolgus monkey at 1 mg/kg, po and 1 mg/kg, iv. The format is ADME, organism-based, Macaca fascicularis. Conditions: in vivo. A digest of the protocol:
as §1

One may read the inhibition in vivo as the relative decrease from the control value, in per cent. Usually AUC(0-t) stands for exposure summed from dosing to a finite time, without extrapolation to infinity. As a reminder, the bioavailability is the share of a dose that reaches the circulation, judged against a reference dose that is usually intravenous. As usually defined, the Cmax is the peak of the concentration-time curve. For orientation: Tmax means the time from dosing to the highest level. As a reminder, the half-life is the time in which the quantity being followed falls by half.

On to `CC[C@H]1[C@H](/C=C/c2ccc(-c3ccccc3)cn2)[C@@H]2[C@@H](C)OC(=O)[C@]2(O)C[C@@H]1C.Cl`, for which the inhibition in vivo at 1 mg/kg in the data set on Cynomolgus monkey stood at 65%. Further, the AUC(0-t) at 24 h in data set [1] turned out to be 3820 ng·h/mL. Also, the bioavailability in data set [2] worked out at 78%. In addition, the exposure AUC(0-t) in data set [3] amounted to 3980 ng·h/mL. For the same compound, the Cmax in [4] was 397 ng/mL. The Tmax in data set [5] stood at 1 h. Also, the Vd in data set [6] was found to be 1.5 L/kg. Also, in [7], the clearance was found to be 3.3 mL/min/kg. In data set [8], this compound had a half-life of 10.7 h.
